Activity calls are given as the source filed them. No cut-off for these calls is given here.
Legend:
[1] = Metal chelating activity assessed as Zn2+-compound complex formation by measuring stability constant for ZnL(OH)2 using pre-Zn2+-complexed compound (ZnL(OH)) in 0.15M NaCl at 298.1K by potentiometric titration analysis
Procedure, shortened: (§1)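 Glass-electrode potentiometric titration with an Ag/AgCl reference in saturated KCl. The electrode was calibrated as an [H+] probe against standardized HCl with CO₂-free NaOH, using Gran's method (pKw 13.73(1)). Range was pH 2.0–11.0, with metal and ligand at 1×10⁻³ to 5×10⁻³ M in 1:1 ratio. At least two curves per compound were merged and fitted with HYPERQUAD.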

[2] = test system: JeKo-1; assay: Antiproliferative activity against human JeKo1 cells assessed as reduction in cell viability at 10 uM incubated for 48 hrs by cell titer-glo assay; assay type: functional, cell-based
Procedure, shortened: (§2)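 Cells plated and treated 24 h later with 10 µM compound for 48 h; viable cells quantified by CellTiter-Glo ATP luminescence. Expressed as percentage of viable cells relative to untreated; mean ± SD of three independent experiments, each in triplicate.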

[3] = test system: U-87 MG; assay: Antiproliferative activity against human U87MG cells assessed as reduction in cell viability at 10 uM incubated for 48 hrs by cell titer-glo assay; assay type: functional, cell-based; details: U-87MG ATCC; procedure, shortened: as §2
[4] = test system: Jurkat; assay: Antiproliferative activity against human Jurkat cells assessed as reduction in cell viability at 10 uM incubated for 48 hrs by cell titer-glo assay; assay type: functional, cell-based; procedure, shortened: as §2
[5] = Metal chelating activity assessed as Zn2+-compound complex formation by measuring stability constant for ZnL in 0.15M NaCl at 298.1K by potentiometric titration analysis; procedure, shortened: as §1
[6] = Metal chelating activity assessed as Zn2+-compound complex formation by measuring stability constant for ZnL(OH)2 in 0.15M NaCl at 298.1K by potentiometric titration analysis; procedure, shortened: as §1
[7] = Metal chelating activity assessed as Zn2+-compound complex formation by measuring stability constant for ZnL(OH) using pre-Zn2+-complexed compound (ZnL) in 0.15M NaCl at 298.1K by potentiometric titration analysis; procedure, shortened: as §1
[8] = Metal chelating activity assessed as Zn2+-compound complex formation by measuring stability constant for ZnL(OH) in 0.15M NaCl at 298.1K by potentiometric titration analysis; procedure, shortened: as §1
[9] = Metal chelating activity assessed as Zn2+-compound complex formation at physiological pH 7.4 by quantum mechanical studies
Procedure, shortened: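 Zn2+ complexes modelled by DFT, B3LYP, gas phase. Basis set def2-SV(P), with MDF10 Stuttgart-Dresden effective core potential for Zn and Grimme dispersion correction. Vibrational frequencies and zero-point correction computed for each minimum.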

[10] = test system: LN-229; assay: Antiproliferative activity against human LN229 cells assessed as reduction in cell viability at 10 uM incubated for 48 hrs by cell titer-glo assay; assay type: functional, cell-based; procedure, shortened: as §2
[11] = test system: LN-229; assay: Metal chelating activity in human LN229 cells assessed as decrease in intracellular concentration of labile zinc ions by measuring reduction in zinquin-Zn2+ complex formation incubated for 12 hrs followed by incubation with fluorophore-zinquin for 30 mins by spectrofluorometric analysis; assay type: cell-based
Procedure, shortened: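 LN229 cells were treated 12 h, trypsinized, pelleted and checked by Trypan Blue. Then 6x10⁶ cells in 1 mL PBS were loaded with Zinquin 25 μM for 30 min at 37 °C in the dark. Fluorescence was read at ex 370/em 475 nm with a 400–600 nm scan, normalized to cell number, untreated set to 100; four independent experiments.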

[12] = test system: LN-229; assay: Inhibition of colony formation in human LN229 cells at 30 uM incubated for 4 hrs by crystal violet staining based colony counting method; assay type: functional, cell-based
Procedure, shortened: (§3)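 LN229 and PC3 cells treated for 4 h with compound (10 µM) or with etoposide (30 µM positive control), washed, trypsinized and replated at 3000 cells per 60-mm plate. Colonies grown 7–10 days, fixed and stained with 0.5% crystal violet in 70% ethanol, and counted. Reported as percent of control; four independent experiments, each in duplicate.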

[13] = test system: PC-3; assay: Inhibition of colony formation in human PC3 cells at 30 uM incubated for 4 hrs by crystal violet staining based colony counting method; assay type: functional, cell-based; procedure, shortened: as §3
[14] = Metal chelating activity assessed as Zn2+-compound complex formation by measuring stability constant for ZnL(OH)2 using pre-Zn2+-complexed compound (ZnL(OH)) in 0.15M NaCl and hydroalcoholic solutions (H2O/EtOH 70:30) at 298.1K by potentiometric titration analysis; procedure, shortened: as §1
[15] = Metal chelating activity assessed as Zn2+-compound complex formation by measuring stability constant for ZnL in 0.15M NaCl and hydroalcoholic solutions (H2O/EtOH 70:30) at 298.1K by potentiometric titration analysis; procedure, shortened: as §1
[16] = Metal chelating activity assessed as Zn2+-compound complex formation by measuring stability constant for ZnL(OH) in 0.15M NaCl and hydroalcoholic solutions (H2O/EtOH 70:30) at 298.1K by potentiometric titration analysis; procedure, shortened: as §1
[17] = Metal chelating activity assessed as Zn2+-compound complex formation by measuring stability constant for ZnH2L2 in 0.15M NaCl and hydroalcoholic solutions (H2O/EtOH 70:30) at 298.1K by potentiometric titration analysis
Procedure, shortened: (§4)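 Potentiometric titration at pH 2.0–11.0 with Ag/AgCl reference electrode. Glass electrode calibrated against HCl with CO2-free NaOH by Gran's method (pKw = 13.73). Metal and ligand each at 1×10⁻³ to 5×10⁻³ M, 1:1 molar ratio. At least two titration curves per compound, merged and fitted with HYPERQUAD to give stability constants.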

[18] = Metal chelating activity assessed as Zn2+-compound complex formation by measuring stability constant for ZnL(OH)2 in 0.15M NaCl and hydroalcoholic solutions (H2O/EtOH 70:30) at 298.1K by potentiometric titration analysis; procedure, shortened: as §1
[19] = Metal chelating activity assessed as Zn2+-compound complex formation by measuring stability constant for ZnL(OH) using pre-Zn2+-complexed compound (ZnL) in 0.15M NaCl and hydroalcoholic solutions (H2O/EtOH 70:30) at 298.1K by potentiometric titration analysis; procedure, shortened: as §1
[20] = Metal chelating activity assessed as Zn2+-compound complex formation by measuring stability constant for ZnHL using pre-Zn2+-complexed compound (ZnL) in 0.15M NaCl at 298.1K by potentiometric titration analysis; procedure, shortened: as §1
[21] = Metal chelating activity assessed as Zn2+-compound complex formation by measuring stability constant for ZnH2L using pre-Zn2+-complexed compound (ZnHL) in 0.15M NaCl at 298.1K by potentiometric titration analysis; procedure, shortened: as §4
[22] = Metal chelating activity assessed as Zn2+-compound complex formation by measuring stability constant for ZnH2L in 0.15M NaCl at 298.1K by potentiometric titration analysis; procedure, shortened: as §4
[23] = Metal chelating activity assessed as Zn2+-compound complex formation by measuring stability constant for ZnHL in 0.15M NaCl at 298.1K by potentiometric titration analysis; procedure, shortened: as §1
[24] = test system: DNA; assay: Induction of DNA damage in human Z138 cells assessed as increase in gammaH2AX phosphorylation at Ser139 residue at 1 uM incubated for 4 hrs by Flow cytometry analysis; assay type: cell-based
Procedure, shortened: (§5)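 Z-138 and LN229 cells treated 4 h with 10 µM compound or 1 µM doxorubicin. Fixed in 3.7% formaldehyde on ice, permeabilized with 0.2% Triton X, stained with rabbit anti-pS139 H2A.X (1:400) and Alexa 555 secondary, then analysed by flow cytometry. Fold γH2AX fluorescence versus untreated; mean ± SD of three experiments.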

[25] = test system: DNA; assay: Induction of DNA damage in human LN229 cells assessed as increase in gammaH2AX phosphorylation at Ser139 residue at 1 uM incubated for 4 hrs by Flow cytometry analysis; assay type: cell-based; procedure, shortened: as §5
[26] = test system: Fibroblast; assay: Cytotoxicity against human Fibroblast assessed as reduction in cell viability incubated for 48 hrs by cell titer-glo assay; assay type: cell-based
Procedure, shortened: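 Dose-response: cells plated, treated 24 h later for 48 h, then ATP measured by CellTiter-Glo luminescence. IC50 given as mean ± SD from three independent experiments, each in triplicate. Fibroblasts came from individuals. Cells were kept in RPMI or DMEM with 10% heat-inactivated FBS and penicillin/streptomycin at 37 °C, 5% CO2.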

Row | SMILES | log K [1] | Activity [2] | Activity [3] | Activity [4] | log K [5] | log K [6] | log K [7] | log K [8] | Activity [9] | Activity [10] | Activity [11] | other results
1 | c1ccc2cc(CN(CCNCc3ccncc3)CCNCc3ccncc3)ccc2c1 | -8.67 | inactive | inactive | inactive | 4.72 | -12.9 | -8.99 | -4.22 | 60.7% | inactive | inactive | 
2 | COc1cc([C@@H]2c3cc4c(cc3[C@@H](O[C@@H]3O[C@@H]5CO[C@@H](C)O[C@H]5[C@H](O)[C@H]3O)[C@H]3COC(=O)[C@H]23)OCO4)cc(OC)c1O |  |  |  |  |  |  |  |  |  |  |  | inhibition [12]: Active; inhibition [13]: Active
3 | O=S(=O)(c1cccc2ccccc12)N(CCNCc1ccccn1)CCNCc1ccccn1 | -10.3 | Active | Active | Active | 7.53 | -11.8 | -10 | -1.48 |  | Active | inactive | 
4 | CN(CCNCc1ccncc1)CCNCc1ccncc1 |  | inactive | inactive | inactive |  |  |  |  |  | inactive | inactive | log K [14]: -9.68; log K [15]: 6.57; log K [16]: -2.6; log K [17]: 24.3; log K [18]: -12.3; log K [19]: -9.17
5 | CN(C)c1cccc2c(S(=O)(=O)N(CCNCc3ccccn3)CCNCc3ccccn3)cccc12 | -10.4 | Active | Active | Active | 8.38 | -11.5 | -9.55 | -1.17 | Active | Active | inactive | log K [20]: 4.61; log K [21]: 4.5; log K [22]: 17.5; log K [23]: 13
6 | O=C(NCCN(CCNC(=O)c1ccccn1)Cc1ccc2ccccc2c1)c1ccccn1 |  |  |  |  |  |  |  |  | Active |  | inactive | 
7 | O=S(=O)(c1cccc2cccnc12)N(CCNCc1ccccn1)CCNCc1ccccn1 |  | Active |  | Active |  |  |  |  |  | Active |  | 
8 | COc1cccc2c1C(=O)c1c(O)c3c(c(O)c1C2=O)C[C@@](O)(C(=O)CO)C[C@@H]3O[C@H]1C[C@H](N)[C@H](O)[C@H](C)O1 |  |  |  |  |  |  |  |  |  |  |  | Activity [24]: Active; Activity [25]: Active
9 | c1ccc(CN(CCN(Cc2ccccn2)Cc2ccccn2)Cc2ccccn2)nc1 |  |  |  |  |  |  |  |  |  |  |  | IC50 [26]: 6.7 µM
10 | c1cncc(CNCCN(CCNCc2cccnc2)Cc2ccc3ccccc3c2)c1 | -9.54 | inactive | inactive | inactive | 6.04 | -12.1 | -8.6 | -2.56 | 63.4% | inactive | inactive | log K [23]: 14.1

From ChEMBL document CHEMBL4376884, “Toward a Rational Design of Polyamine-Based Zinc-Chelating Agents for Cancer Therapies” (J Med Chem, 2020)
